This is an account of results in ChEMBL document CHEMBL3085677, “Novel coumarin-3-carboxamides bearing N-benzylpiperidine moiety as potent acetylcholinesterase inhibitors” (Eur J Med Chem, 2013).

The target in data set [1] is Acetylcholinesterase (Electrophorus electricus, UniProt O42275). Put plainly: Inhibition of electric eel AChE using acetylcholine as substrate preincubated for 15 mins prior to substrate addition by Ellman's method.
Data set [2] deals with Cholinesterase (Equus caballus, UniProt P81908). Put plainly: Inhibition of equine serum BChE using butyrylthiocholine iodide as substrate preincubated for 15 mins prior to substrate addition by Ellman's method. Put shortly: (§1)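 Ellman-type assay at 25 °C with eel AChE (Type V-S) or equine serum BuChE, added as a 2.5 unit/mL enzyme solution. Medium was 0.1 M phosphate buffer pH 8.0 with DTNB added from a 0.01 M solution. Inhibitor was preincubated 15 min before acetylthiocholine or butyrylthiocholine iodide. ΔA412 was read over 6 min, corrected against a non-enzymatic blank. Five concentrations in triplicate gave 20–80% inhibition. IC50 came graphically from log-concentration curves, mean of three experiments; SI = IC50 BuChE/IC50 AChE.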
Chain of Cholinesterase (P81908 whole entry): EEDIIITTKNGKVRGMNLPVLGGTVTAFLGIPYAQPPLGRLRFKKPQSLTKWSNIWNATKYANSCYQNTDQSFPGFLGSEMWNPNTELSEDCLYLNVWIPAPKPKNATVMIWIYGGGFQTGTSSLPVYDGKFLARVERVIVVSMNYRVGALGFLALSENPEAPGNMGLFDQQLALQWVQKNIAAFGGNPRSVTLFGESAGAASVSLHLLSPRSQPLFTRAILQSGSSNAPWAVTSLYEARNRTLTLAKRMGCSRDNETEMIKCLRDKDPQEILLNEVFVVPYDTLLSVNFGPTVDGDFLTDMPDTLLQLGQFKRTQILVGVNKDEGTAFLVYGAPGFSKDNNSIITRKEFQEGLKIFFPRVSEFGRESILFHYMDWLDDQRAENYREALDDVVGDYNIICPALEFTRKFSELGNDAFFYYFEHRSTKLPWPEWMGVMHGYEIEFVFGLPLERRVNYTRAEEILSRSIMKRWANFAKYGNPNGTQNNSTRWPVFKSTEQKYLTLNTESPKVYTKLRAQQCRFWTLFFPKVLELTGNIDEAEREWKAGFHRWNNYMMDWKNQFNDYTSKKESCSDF
Background: DTNB colorimetry detects thiols as they appear.

Data set [3] can be described thus: Selectivity index, ratio of IC50 for equine serum BChE to IC50 for electric eel AChE. Put shortly: as §1
The nature of data set [4]: Cytotoxicity against rat PC12 cells at 1 to 100 uM after 24 hrs by MTT assay. Type of data set: cell-based. As to conditions: pc-12, 24 h.
The test system of data set [5] is PC-12. Put plainly: Protection against H2O2-induced cell death in rat PC12 cells pretreated at 1 to 100 uM for 3 hrs before H2O2 challenge using DAPI staining method. The class given is functional, cell-based. The method, boiled down: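 Rat PC12 cells grown in RPMI 1640 with 10% FCS and penicillin/streptomycin, plated at 10^4 cells/well. Held 2 days serum-free, then given NGF 50 ng/ml for 5 days until neurites formed. Pretreated 3 h at three compound levels before H2O2 challenge. Apoptosis judged by DAPI added to live cells for 20 min. Viability read by MTT after 24 h.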

In data set [6] the target is Acetylcholinesterase (Electrophorus electricus) (UniProt O42275). Put plainly: Ratio of donepezil IC50 to compound IC50 for electric eel AChE using acetylcholine as substrate preincubated for 15 mins prior to substrate addition by Ellman's method.
Chain of Acetylcholinesterase (Electrophorus electricus) (O42275 24-633 limits assumed): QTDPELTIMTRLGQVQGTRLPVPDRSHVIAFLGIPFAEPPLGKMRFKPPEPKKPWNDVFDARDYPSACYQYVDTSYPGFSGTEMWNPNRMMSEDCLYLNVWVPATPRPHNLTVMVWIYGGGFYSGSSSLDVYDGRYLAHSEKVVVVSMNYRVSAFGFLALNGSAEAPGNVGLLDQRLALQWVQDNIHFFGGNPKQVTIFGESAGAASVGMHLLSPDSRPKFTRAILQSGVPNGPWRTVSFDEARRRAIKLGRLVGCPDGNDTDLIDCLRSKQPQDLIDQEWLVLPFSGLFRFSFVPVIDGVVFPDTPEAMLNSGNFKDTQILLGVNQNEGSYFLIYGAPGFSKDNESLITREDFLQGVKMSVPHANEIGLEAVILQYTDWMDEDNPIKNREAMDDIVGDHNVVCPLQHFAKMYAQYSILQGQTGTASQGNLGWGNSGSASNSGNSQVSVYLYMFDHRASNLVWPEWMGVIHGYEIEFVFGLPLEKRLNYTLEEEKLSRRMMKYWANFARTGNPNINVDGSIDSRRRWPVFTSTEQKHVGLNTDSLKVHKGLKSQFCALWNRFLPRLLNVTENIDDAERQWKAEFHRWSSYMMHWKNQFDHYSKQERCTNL
Data set [7] has the same target. Put plainly: Mixed-type inhibition of electric eel AChE using acetylcholine as substrate by Lineweaver-Burk plot method. Put shortly: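 Kinetics used eel AChE with inhibitor fixed at 0.357, 3.57 or 11.9 nM. Initial velocities were measured across several acetylthiocholine concentrations. Reciprocal velocity (1/v) was plotted against 1/[ATCh] (double-reciprocal plot).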

The term pIC50 denotes −log10 of the IC50, conventionally taken in molar units. Higher therefore signals a small IC50.

pIC50: −log10 of the molar value. The source made the active and inactive calls. The calls are words filed in the database; no cut-off is given here.

Chain of Acetylcholinesterase (O42275 whole entry): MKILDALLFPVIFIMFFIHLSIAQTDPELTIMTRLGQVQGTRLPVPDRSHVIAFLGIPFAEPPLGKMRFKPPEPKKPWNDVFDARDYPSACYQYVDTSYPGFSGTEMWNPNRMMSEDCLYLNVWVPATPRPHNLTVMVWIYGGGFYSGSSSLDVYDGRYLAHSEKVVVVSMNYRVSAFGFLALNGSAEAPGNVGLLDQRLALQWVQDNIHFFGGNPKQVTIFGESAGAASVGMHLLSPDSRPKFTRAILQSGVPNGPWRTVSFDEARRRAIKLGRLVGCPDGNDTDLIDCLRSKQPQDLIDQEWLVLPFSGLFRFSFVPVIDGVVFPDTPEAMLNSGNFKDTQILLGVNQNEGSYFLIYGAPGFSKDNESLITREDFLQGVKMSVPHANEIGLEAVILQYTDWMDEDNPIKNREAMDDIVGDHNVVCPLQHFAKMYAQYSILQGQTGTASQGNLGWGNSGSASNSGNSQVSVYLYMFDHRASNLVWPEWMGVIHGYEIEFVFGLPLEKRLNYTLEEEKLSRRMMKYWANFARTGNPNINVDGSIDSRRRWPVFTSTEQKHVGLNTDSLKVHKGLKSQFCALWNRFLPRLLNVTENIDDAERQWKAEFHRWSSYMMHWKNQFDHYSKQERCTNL

`O=C(NCCC1CCN(Cc2ccccc2)CC1)c1cc2cc(Br)ccc2oc1=O`: the pIC50 is 8.70 in data set [1] and 6.38 in data set [2]. Also, in data set [3], the Ratio IC50 was 210. For the same molecule, in data set [4], the Activity entry is “Non-toxic”. For the same molecule, the outcome in data set [5] was Active.

Regarding `O=C(NCCC1CCN(Cc2ccccc2)CC1)c1cc2cc([N+](=O)[O-])ccc2oc1=O`, the Ratio IC50 in data set [6] stood at 46; in data set [3] it was 26300. For the same molecule, the inhibition entry in data set [7] is “Active”. Besides, the pIC50 in data set [1] was 9.52; in data set [2], 5.10. Besides, the Activity result in data set [4] is “Non-toxic”. Moreover, the result in data set [5] was Active.

For the molecule `O=C(NCCC1CCN(Cc2ccccc2)CC1)c1cc2ccccc2oc1=O`, the pIC50 in data set [1] is 7.59; in data set [2], 6.43. The Ratio IC50 in data set [3] was found to be 14.

For the molecule `COc1cccc2cc(C(=O)NC3CCN(Cc4ccccc4)CC3)c(=O)oc12`, the values for the negative logarithm of the IC50 (pIC50) in data set [1] and in data set [2] were 6.20 and 4.70, respectively. In addition, the Ratio IC50 in data set [3] was found to be 32.

In the case of `COc1ccc2cc(C(=O)NC3CCN(Cc4ccccc4)CC3)c(=O)oc2c1`, the pIC50 in data set [1] was 6.74; in data set [2], 4.57. Also, the Ratio IC50 in data set [3] amounted to 147.

Consider `O=C(NCCC1CCN(Cc2ccccc2)CC1)c1cc2ccc(O)cc2oc1=O`, for which the pIC50 was 6.84 in data set [1] and 4.34 in data set [2]. Moreover, in data set [3], the Ratio IC50 worked out at 321.

On to `O=C(NC1CCN(Cc2ccccc2)CC1)c1cc2cc([N+](=O)[O-])ccc2oc1=O`, for which the pIC50 in data set [1] is 6.37; in data set [2] it was 4.66. Further, in data set [3], the Ratio IC50 came to 51.

Turning to `O=C(NC1CCN(Cc2ccccc2)CC1)c1cc2ccccc2oc1=O`, the pIC50 in data set [1] is 5.92; in data set [2], 4.77. The Ratio IC50 in data set [3] amounted to 14.

On to `O=C(NC1CCN(Cc2ccccc2)CC1)c1cc2ccc(O)cc2oc1=O`, for which the pIC50 in data set [1] was 5.77; in data set [2] it was 4.26. The Ratio IC50 in data set [3] was 32.

In the case of `COc1ccc2cc(C(=O)NCCC3CCN(Cc4ccccc4)CC3)c(=O)oc2c1`, the pIC50 in data set [1] is 8.30; in data set [2], 6.45. In addition, the Ratio IC50 in data set [3] came out at 71. Besides, the Activity entry in data set [4] was “Non-toxic”. In data set [5], the outcome was Active.

Consider `O=C(NC1CCN(Cc2ccccc2)CC1)c1cc2cc(Br)ccc2oc1=O`, for which the values for the pIC50 in data set [1] and in data set [2] were 7.52 and 4.38, respectively. Also, the Ratio IC50 in data set [3] stood at 1400.

Regarding `O=C(NCCC1CCN(Cc2ccccc2)CC1)c1cc2cc(O)ccc2oc1=O`, the pIC50 in data set [1] is 7.15; in data set [2], 4.81. Further, in data set [3], the Ratio IC50 stood at 222.

As to `COc1cccc2cc(C(=O)NCCC3CCN(Cc4ccccc4)CC3)c(=O)oc12`, the pIC50 in data set [1] was 8.70; in data set [2], 4.74. Also, the Ratio IC50 in data set [3] turned out to be 9000.
